Measurements: ChEMBL document CHEMBL1140904, “Synthesis and analysis of novel glycerolipids for the treatment of metabolic syndrome” (J Med Chem, 2009)

Assays:
Rattus norvegicus [1] = assay: Effect on fatty acid composition in Wistar rat assessed as change in liver 18;2, n-6 level at 250 uM, po after 6 days; format: functional
Summary of the method: (§1)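 Male Wistar rats were gavaged once daily for 6 days with compound in 0.5% CMC at 85 or 250 µmol TTA-equivalent per animal. Controls received palmitic acid. Liver was homogenized in 0.25 M sucrose/10 mM HEPES pH 7.4/1 mM EDTA at 0-4 °C. Lipids were extracted with chloroform:methanol 2:1 and spiked with 21:0 internal standard. Fatty acids were BF3-methanol transesterified and quantified as wt%. Values are mean ± SD, n=5.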

Rattus norvegicus [2] = assay: Effect on fatty acid composition in Wistar rat assessed as change in plasma PUFA level at 250 uM, po after 6 days; format: functional
Rattus norvegicus [3] = assay: Effect on fatty acid composition in Wistar rat assessed as change in liver saturated fatty acid level at 85 uM, po after 6 days; format: functional; summary of the method: as §1
Rattus norvegicus [4] = assay: Effect on fatty acid composition in Wistar rat assessed as change in plasma 18;2, n-6 level at 85 uM, po after 6 days; format: functional
Rattus norvegicus [5] = assay: Effect on fatty acid composition in Wistar rat assessed as change in liver PUFA level at 85 uM, po after 6 days; format: functional; summary of the method: as §1
Rattus norvegicus [6] = assay: Effect on fatty acid composition in Wistar rat assessed as change in liver LCn-6/18:2 level at 85 uM, po after 6 days; format: functional; summary of the method: as §1
Rattus norvegicus [7] = assay: Induction of PPAR-alpha-regulated HMG-CoA synthase activity in po dosed Wistar rat after 6 days; format: functional, organism-based
Summary of the method: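 Wistar rats were gavaged daily for 6 days at 85 or 250 µmol TTA-equivalent in 0.5% CMC, with palmitic acid controls. HMG-CoA synthase activity was assayed in the liver postnuclear fraction by the Clinkenbeard method. Mean ± SD, 5 rats/group.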

Rattus norvegicus [8] = assay: Plasma concentration in Wistar rat at 250 uM, po after 6 days; format: ADME, organism-based; settings: in vivo, 144 h
Rattus norvegicus [9] = assay: Effect on fatty acid composition in Wistar rat assessed as change in liver LCn-6/18:2 level at 250 uM, po after 6 days; format: functional; summary of the method: as §1
Rattus norvegicus [10] = assay: Decrease in plasma triacylglycerol level in po dosed Wistar rat after 6 days; format: functional, organism-based
Summary of the method: (§2)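 Male Wistar rats (170-210 g), housed in pairs with chow and water, were gavaged once daily for 6 days with test lipid in 0.5% (w/v) carboxymethylcellulose at 85 or 250 µmol TTA-equivalent per animal. Controls received palmitic acid in CMC. Plasma triacylglycerol and cholesterol were measured with an enzymatic kit, and liver levels were also determined. Values are mean ± SD, n=5 rats.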

Rattus norvegicus [11] = assay: Effect on fatty acid composition in Wistar rat assessed as change in plasma LCn-6/18:2 level at 250 uM, po after 6 days; format: functional
Rattus norvegicus [12] = assay: Effect on fatty acid composition in Wistar rat assessed as change in liver MUFA level at 250 uM, po after 6 days; format: functional; summary of the method: as §1
Rattus norvegicus [13] = assay: Decrease in plasma cholesterol level in po dosed Wistar rat after 6 days; format: functional, organism-based; summary of the method: as §2
Rattus norvegicus [14] = assay: Plasma concentration in Wistar rat at 85 uM, po after 6 days; format: ADME, organism-based; settings: in vivo, 144 h
Rattus norvegicus [15] = assay: Effect on fatty acid composition in Wistar rat assessed as change in liver 18;2, n-6 level at 85 uM, po after 6 days; format: functional; summary of the method: as §1
Rattus norvegicus [16] = assay: Effect on fatty acid composition in Wistar rat assessed as change in plasma saturated fatty acid level at 85 uM, po after 6 days; format: functional
Rattus norvegicus [17] = assay: Effect on fatty acid composition in Wistar rat assessed as change in liver saturated fatty acid level at 250 uM, po after 6 days; format: functional; summary of the method: as §1
Rattus norvegicus [18] = assay: Effect on fatty acid composition in Wistar rat assessed as change in plasma LCPUFA, n-6 level at 85 uM, po after 6 days; format: functional
Rattus norvegicus [19] = assay: Effect on fatty acid composition in Wistar rat assessed as change in plasma PUFA level at 85 uM, po after 6 days; format: functional
Rattus norvegicus [20] = assay: Effect on fatty acid composition in Wistar rat assessed as change in liver MUFA level at 85 uM, po after 6 days; format: functional; summary of the method: as §1
Rattus norvegicus [21] = assay: Increase in [1-14C]palmitoyl-CoA oxidation in po dosed Wistar rat liver homogenate after 6 days; format: functional, organism-based
Summary of the method: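 Rats were dosed by gastric intubation for 6 days with 85 or 250 µmol TTA-equivalent in 0.5% CMC, with palmitic acid controls. Liver was homogenized in 0.25 M sucrose, 10 mM HEPES pH 7.4, 1 mM EDTA at 0-4 °C. Palmitoyl-CoA oxidation was read as acid-soluble products from [1-14C]-palmitoyl-CoA in the postnuclear fraction. Mean ± SD, n=5.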

Liver [22] = assay: Drug level in Wistar rat liver at 250 uM, po after 6 days; format: ADME, organism-based; settings: in vivo, 144 h; summary of the method: as §1
Rattus norvegicus [23] = assay: Effect on fatty acid composition in Wistar rat assessed as change in plasma MUFA level at 85 uM, po after 6 days; format: functional
Rattus norvegicus [24] = assay: Effect on fatty acid composition in Wistar rat assessed as change in plasma LCPUFA, n-6 level at 250 uM, po after 6 days; format: functional
Rattus norvegicus [25] = assay: Effect on fatty acid composition in Wistar rat assessed as change in plasma 18;2, n-6 level at 250 uM, po after 6 days; format: functional
Rattus norvegicus [26] = assay: Effect on fatty acid composition in Wistar rat assessed as change in plasma LCn-6/18:2 level at 85 uM, po after 6 days; format: functional
Rattus norvegicus [27] = assay: Effect on fatty acid composition in Wistar rat assessed as change in plasma MUFA level at 250 uM, po after 6 days; format: functional
Rattus norvegicus [28] = assay: Effect on fatty acid composition in Wistar rat assessed as change in liver LCPUFA, n-6 level at 250 uM, po after 6 days; format: functional; summary of the method: as §1
Rattus norvegicus [29] = assay: Effect on fatty acid composition in Wistar rat assessed as change in liver PUFA level at 250 uM, po after 6 days; format: functional; summary of the method: as §1
Rattus norvegicus [30] = assay: Effect on fatty acid composition in Wistar rat assessed as change in liver LCPUFA, n-6 level at 85 uM, po after 6 days; format: functional; summary of the method: as §1
Rattus norvegicus [31] = assay: Induction of PPAR-alpha-regulated fatty acyl-CoA oxidase activity in po dosed Wistar rat after 6 days; format: functional, organism-based
Summary of the method: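 Rats were dosed by gastric intubation for 6 days at 85 or 250 µmol TTA-equivalent in 0.5% CMC, with palmitic acid controls. Fatty acyl-CoA oxidase was measured in the liver postnuclear fraction by a coupled assay, following H2O2 production as the rise in dichlorofluorescein absorbance with palmitoyl-CoA. Mean ± SD, n=5.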

Rattus norvegicus [32] = assay: Effect on fatty acid composition in Wistar rat assessed as change in plasma saturated fatty acid level at 250 uM, po after 6 days; format: functional
Rattus norvegicus [33] = assay: Induction of PPAR-alpha-regulated CPT2 activity in po dosed Wistar rat after 6 days; format: functional, organism-based
Summary of the method: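 Wistar rats were dosed orally for 6 days (85 or 250 µmol TTA-equivalent in 0.5% CMC; palmitic acid controls). CPT-II activity was measured in the liver mitochondrial fraction, prepared from sucrose/HEPES pH 7.4/EDTA homogenate at 0-4 °C. Means ± SD from 5 rats per group.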

Liver [34] = assay: Drug level in Wistar rat liver at 85 uM, po after 6 days; format: ADME, organism-based; settings: in vivo, 144 h; summary of the method: as §1

With `CCCCCCCCCCCCCCSCC(=O)O` [TETRADECYLTHIOACETIC ACID] the Activity (Rattus norvegicus [1]) was 11.02%, the Activity (Rattus norvegicus [2]) was 2.24% and the Activity (Rattus norvegicus [3]) was 39.67%. It also gave an Activity (Rattus norvegicus [4]) of 18.46%, an Activity (Rattus norvegicus [5]) of 5.44% and an Activity (Rattus norvegicus [6]) of 2.34%. For the same molecule, the Activity (Rattus norvegicus [7]) was “Dose-dependent effect”, the Drug uptake (Rattus norvegicus [8]) was 1.6% and the Activity (Rattus norvegicus [9]) was 2.56 dimensionless ratio. The Activity (Rattus norvegicus [10]) was “Dose-dependent effect”, the Activity (Rattus norvegicus [11]) was 1.06% and the Activity (Rattus norvegicus [12]) was 16.86%. For the same molecule, the Activity (Rattus norvegicus [13]) was “Dose-dependent effect”, the Drug uptake (Rattus norvegicus [14]) was 0.32% and the Activity (Rattus norvegicus [15]) was 11.15%. The Activity (Rattus norvegicus [16]) was 36.02%, the Activity (Rattus norvegicus [17]) was 38.71% and the Activity (Rattus norvegicus [18]) was 18.75%. The Activity (Rattus norvegicus [19]) was 2.47%, the Activity (Rattus norvegicus [20]) was 17.35% and the Activity (Rattus norvegicus [21]) was “Dose-dependent effect”. The Drug uptake (Liver [22]) was 2.03%, the Activity (Rattus norvegicus [23]) was 23.49% and the Activity (Rattus norvegicus [24]) was 20.82%. For the same molecule, the Activity (Rattus norvegicus [25]) was 19.68%, the Activity (Rattus norvegicus [26]) was 1.03% and the Activity (Rattus norvegicus [27]) was 21.32%. For the same molecule, the Activity (Rattus norvegicus [28]) was 27.66%, the Activity (Rattus norvegicus [29]) was 4.94% and the Activity (Rattus norvegicus [30]) was 25.7%. The Activity (Rattus norvegicus [31]) was “Dose-dependent effect”, the Activity (Rattus norvegicus [32]) was 35% and the Activity (Rattus norvegicus [33]) was “Dose-dependent effect”. For the same molecule, the Drug uptake (Liver [34]) was 0.36%.
